Screens: PubChem, The Scripps Research Institute Molecular Screening Center
Compounds with a hit are over-represented: about 1.8% of the library has one in this group of screens.
M4 antag: CHRM4 antagonism in calcium assay | 360,000 compounds, 0.73% hits | AID 624125 | CHO-hM4 cells, ACh EC80, Fluo-8 calcium fluorescence | P08173 | inhibition, % at 3 µM;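 active = inhibition above its plate's cutoff, the mean inhibition of sample wells plus 3 SD, cut at about 27% in these data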
Target sequence (P08173 whole entry, looked up): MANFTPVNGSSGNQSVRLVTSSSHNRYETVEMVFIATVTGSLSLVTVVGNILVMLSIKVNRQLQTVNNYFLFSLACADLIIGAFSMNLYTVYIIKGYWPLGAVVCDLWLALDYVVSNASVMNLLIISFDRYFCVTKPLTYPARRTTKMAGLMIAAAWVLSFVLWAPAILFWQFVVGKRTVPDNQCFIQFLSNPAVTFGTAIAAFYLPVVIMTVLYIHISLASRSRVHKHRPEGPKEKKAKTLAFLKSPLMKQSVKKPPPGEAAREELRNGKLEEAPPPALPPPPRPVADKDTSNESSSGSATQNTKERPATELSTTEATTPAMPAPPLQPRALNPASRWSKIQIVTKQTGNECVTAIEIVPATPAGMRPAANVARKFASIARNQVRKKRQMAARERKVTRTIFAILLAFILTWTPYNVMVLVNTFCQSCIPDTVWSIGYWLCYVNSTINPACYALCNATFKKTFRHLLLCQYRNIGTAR
M5 antag: blocks acetylcholine activation of human M5 receptor | CHO-hM5 cells, Fluo-8 calcium fluorescence, ACh EC80 | inhibition, % at 3 µM | P08912 | AID 624040 | 360,000 compounds, 0.59% hits;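 active = inhibition above a per-plate cutoff, the mean of that plate's test compounds plus 3 SD, cut at about 27% in these data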
M5 PAM: potentiates acetylcholine response at human M5 receptor. P08912. CHO-K1 hM5, Fluo-8 calcium, ACh EC20 PAM; 0% = ACh EC20, 100% = ACh EC100. activation, % at 3 µM. 360,000 compounds, 0.3% hits;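 active = activation above the run cutoff, the mean activation of all test compounds plus 3 SD, cut at about 18% in these data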
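System – CHO-K1 hM5 cells · Compound – 3 µM, single dose · Incubation – compound preincubation 140 s before EC20 acetylcholine addition · Technique – Fluo-8 calcium fluorescence · Measure – Max/basal fluorescence ratio as % of EC20–EC100 ACh window · Benchmarks – low control EC20 acetylcholine (0%), high control EC100 acetylcholine (100%) · Replication – singlicate, one well per test compound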
M5 ag: agonists of human muscarinic M5 receptor (CHRM5). CHO-K1 hM5 cells, Fluo-8 calcium fluorescence; 0% DMSO wells, 100% maximal acetylcholine response. P08912. activation, % at 3 µM. 360,000 compounds, 0.19% hits;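 active = activation above the run's mean over test compounds plus 3 SD, cut at about 23% in these data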;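 note: signal is peak over basal fluorescence ratio across the kinetic read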
M4 PAM: positive allosteric modulators of human muscarinic M4 receptor; 360,000 compounds, 0.4% hits; AID 624126; activation, % at 3 µM; CHO-K1 hM4/Gqi5, Fluo-8 calcium fluorescence, ACh EC20; 0% = ACh EC20, 100% = maximal ACh;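 active = activation above its plate's cutoff, the mean activation of sample wells plus 3 SD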
CHRM4 agonist: agonists of human muscarinic M4 receptor (CHRM4) | activation, % at 3 µM | 360,000 compounds, 0.14% hits | P08173 | CHO-K1 hM4/Gqi5, Fluo-8 calcium fluorescence; vehicle 0%, full acetylcholine response 100%;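 active = activation above the run mean over all test wells plus 3 SD, cut at about 32% in these data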;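 note: peak over basal fluorescence ratio per well then scaled between controls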
Each line names hits and unclear results; the compound was inactive in the other large screens; ! = not confirmed by another sample.

CCc1nnc(NC(=O)CSc2nnc3nc(C)cc(C)n23)s1	M4 PAM 18
CC(=O)c1cccc(S(=O)(=O)N2CCC(C(=O)O)CC2)c1	none
CCc1nonc1NC(=O)c1oc2cc(C)c(Cl)cc2c1C	M5 PAM 25
CCOC(=O)/C(=C\c1cccnc1)C(=O)c1cc(C(C)=O)c(Nc2ccccc2)s1	M4 antag 46
O=C(NC1CC2CCCC(C1)N2C(=O)NCc1ccccc1)C1CC1 (stereo unspecified)	M4 antag 32
CN(C)C(C)(C)/C=C/C(O)(c1ccccc1)c1ccccc1	M4 antag 70, M5 antag 63
COc1ccc(N2C(=O)Cc3c2nc(N)c(C#N)c3N)cc1	M4 antag 28
O=C(NC(=S)Nc1ccc(O)cc1)C1CCCC1	none
O=C(CN1C(=O)NC2(CCc3ccccc32)C1=O)NCc1ccc(Cl)cc1 (stereo unspecified)	M4 PAM 24
COc1ccc(-n2c(-c3ccc(Cl)cc3)c[n+]3c2CCc2ccccc2-3)cc1	none
CC(=O)c1ccccc1OC(=O)c1ccco1	M4 PAM 22.9
O=C(/C=C/c1cccc(O)c1)c1cccnc1	none
CCc1ccc(Cn2nnc(C(=O)Nc3cccc(C)c3)c2N)cc1	none
O=C(NC(NNc1ccc([N+](=O)[O-])cc1)(C(F)(F)F)C(F)(F)F)c1ccc(F)cc1	M5 antag 28.9
CN(c1ccccc1)S(=O)(=O)c1ccc2c(c1)oc(=O)n2C	none
Cc1ccnc(NS(=O)(=O)c2ccc(NC(=O)C34CC5CC(CC(C5)C3)C4)cc2)n1	M5 PAM 28
CC(=O)N[C@@H](Cc1c[nH]c2ccccc12)C(=O)OCC(=O)Nc1cc(C)on1	none
O=C(NC(=S)N1CCCC1)c1ccc(Cl)cc1Cl	none
O=C(Nc1ccc2c(c1)OCO2)c1ccc2sc([C@H]3C[C@H](O)[C@@H](CO)O3)nc2c1	M4 PAM 16.1
C[C@H](CO)N1C[C@H](C)[C@@H](CN(C)C(=O)Nc2ccc3c(c2)OCO3)Oc2c(NC(=O)c3ccncc3)cccc2C1=O	none
Clc1ccc(OCc2cn3ccccc3n2)c2ncccc12	M5 antag 35
COc1cccc(NC(=O)Nc2ccc3nc(C)c(C)nc3c2)c1	none
CN(C)c1ccc(/C=C/C(=O)c2cccnc2)cc1	M5 ag 107, CHRM4 agonist 39
Cc1cc(C)n(-c2cccc(F)n2)n1	M5 PAM 19
CN(C)CC/C=C1\c2cc(Cl)ccc2Sc2cc(F)c(F)cc21	M4 antag 98, M5 antag 99
CC1=CC(C)(C)N(C(=O)CNC2CCCCC2)c2cc(C)ccc21	M4 antag 47.1, M5 antag 40.5
Cc1ccccc1OCC(=O)OCC(=O)NC1CCCC1	none
COc1cccc(C2Nc3ccccc3C(=O)N2Cc2ccccc2)c1 (stereo unspecified)	M5 antag 28, M5 PAM 28
COc1cc2c3c(c1)C(C)=CC(C)(C)N3C(=O)C2=O	M5 ag 35.9
COc1ccc(N2C(=O)CC(NNC(=O)c3cccnc3)C2=O)cc1 (stereo unspecified)	none
COc1cccc(NC(=O)Nc2ccc3nsnc3c2)c1	M5 antag 54
COc1ccc(OC)c(-c2c3cc(O)c(=O)cc-3oc3cc(O)c(O)cc23)c1	M5 ag 55, CHRM4 agonist 60
Cc1c(CN2CCC(CO)(CCOc3ccccc3)CC2)[nH]c2c(Cl)cccc12	M4 antag 29
CCOC(=O)[C@]12CCC=C1N(Cc1ccc(Cl)cc1Cl)C(=O)[C@H](CC(=O)NCc1ccc(C)o1)C2	none
O=C(CCCN1CCN(c2ccccc2)CC1)c1ccc(F)cc1	none
CCOC(=O)c1cnc2c(C)cccc2c1NCCCN1CCOCC1	M4 PAM 20.2
O=C(COC(=O)c1cc([N+](=O)[O-])ccc1NCCO)Nc1cccc(S(=O)(=O)N2CCCC2)c1	M4 antag 35
CC1(C(=O)NC(=S)NNC(=O)c2ccncc2)CCCCC1	CHRM4 agonist 44
CCCCOC(=O)C1CN(c2ccccc2)N=C1C(=O)OCC (stereo unspecified)	M4 PAM 20
O=C(NNC(=S)Nc1cccc(C(F)(F)F)c1)c1cccc(Cl)c1	M5 antag 46
c1ccc(CCCNc2ncnc3nc[nH]c23)cc1	none
CN(Cc1nccn1C)C(=O)c1ccc(OC2CCN(CCc3ccccc3)CC2)cc1	M5 antag 28
NC(=O)C(c1ccccc1)C1CCCCC1 (stereo unspecified)	none
CC(C)N(C(=S)Nc1cccc(S(=O)(=O)N(C)C)c1)c1ccccc1	M5 PAM 19
CCCCCCCCCCCCN1[C@@H](CC(C)=O)c2cc(F)ccc2S1(=O)=O	none
CN(C)c1ccc(NC(=O)CN2CCC(NC(=O)C3CCCCC3)CC2)cc1	none
Cc1sc2ncnc(N3CCC(C(=O)Nc4ccc(Br)cc4Br)CC3)c2c1C	M4 PAM 22
OC[C@@H]1CN(Cc2ccc(-c3ccccc3)cc2)C[C@H](n2cnc3c(NCc4ccco4)ncnc32)O1	M4 antag 29.0
COc1ccc(NC(=O)COc2ccccc2)cc1Cl	none
Cc1noc(C)c1COc1ccc(C(=O)OCC(=O)Nc2c(C)n(C)n(-c3ccccc3)c2=O)cc1	none
O=C(NCCN1C(=O)S/C(=C\c2ccccc2F)C1=O)C1CCCN1C(=O)c1cccs1 (stereo unspecified)	none
CCN(CC)c1ccc2nc3ccccc3[n+](CC)c2c1	M4 antag 27
O=C1c2cccc3c([N+](=O)[O-])ccc(c23)C(=O)N1c1ccc(Cl)cn1	M4 antag 31.7
COc1ccc2[nH]c3c(N4CCc5ccccc5C4)ncnc3c2c1	none
COc1ccc(C2CC(=O)C(C=NCCO)=C(O)C2)cc1OC (stereo unspecified)	none
Cc1ccc(C2(C)NC(=O)N(CC(=O)Nc3cc(S(=O)(=O)N(C)C)ccc3C)C2=O)cc1 (stereo unspecified)	none
COc1ccccc1-c1c(C(F)(F)F)oc2cc(OC(=O)c3ccc([N+](=O)[O-])cc3)ccc2c1=O	M4 PAM 21
COc1ccc(S(=O)(=O)N2CCCCC2)cc1NC(=O)CN(C)C1CCCCC1	none
